From ChEMBL document CHEMBL4219033, “Anticancer activity profiling of parthenolide analogs generated via P450-mediated chemoenzymatic synthesis” (2018)

What was measured:
Assay type in all cases: functional
Jurkat [1] = assay: Cytotoxicity against human Jurkat cells assessed as cell viability ratio at 10 uM after 24 hrs by MTT assay relative to control
In short: (§1)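 Suspension lines grown in α-MEM plus 10% FBS and penicillin-streptomycin, 37 °C, 5% CO2. Seeded at 30,000 cells/well in phenol-red-free α-MEM and rested 15 h. Exposed to 10 µM, or 2 µM in the lower-dose repeat, at 1% DMSO final for 24 h. 5 mg/ml MTT added directly for 3 h at 37 °C. Plates spun, formazan dissolved in DMSO, OD read at 550 nm. Viability relative to vehicle.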

JeKo-1 [2] = assay: Cytotoxicity against human JeKo1 cells assessed as cell viability ratio at 10 uM after 24 hrs by MTT assay relative to control; in short: as §1
HeLa [3] = assay: Cytotoxicity against human HeLa cells assessed as cell viability ratio at 10 uM after 24 hrs by MTT assay relative to control
In short: (§2)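 Adherent lines in DMEM plus 10% FBS and penicillin-streptomycin, 37 °C, 5% CO2, lifted with Accutase. Seeded at 500–10,000 cells/well and rested 15 h. Compounds from 10 mM DMSO stocks dosed at 10 µM final, 1% DMSO final, n = 5, for 24 h. Medium then swapped for 1 mg/ml MTT in phenol-red-free medium for 3 h at 37 °C. Formazan dissolved in DMSO, OD read at 550 nm. Viability normalised to 1% DMSO vehicle control.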

A549 [4] = assay: Cytotoxicity against human A549 cells assessed as cell viability ratio at 10 uM after 24 hrs by MTT assay relative to control; in short: as §2
HCT-116 [5] = assay: Cytotoxicity against human HCT116 cells assessed as cell viability ratio at 10 uM after 24 hrs by MTT assay relative to control
SJSA-1 [6] = assay: Cytotoxicity against human SJSA1 cells assessed as cell viability ratio at 10 uM after 24 hrs by MTT assay relative to control; in short: as §2
SK-N-MC [7] = assay: Cytotoxicity against human SK-N-MC cells assessed as cell viability ratio at 10 uM after 24 hrs by MTT assay relative to control; in short: as §2
PC-3 [8] = assay: Cytotoxicity against human PC3 cells assessed as cell viability ratio at 10 uM after 24 hrs by MTT assay relative to control; in short: as §2
MDA-MB-231 [9] = assay: Cytotoxicity against human MDA-MB-231 cells assessed as cell viability ratio at 10 uM after 24 hrs by MTT assay relative to control; in short: as §2
SK-MEL-2 [10] = assay: Cytotoxicity against human SK-MEL-2 cells assessed as cell viability ratio at 10 uM after 24 hrs by MTT assay relative to control; in short: as §2
Jurkat [11] = assay: Cytotoxicity against human Jurkat cells assessed as cell viability at 2 uM after 24 hrs by MTT assay relative to control; conditions: read-out: Activity; in short: as §1
JeKo-1 [12] = assay: Cytotoxicity against human JeKo1 cells assessed as cell viability at 2 uM after 24 hrs by MTT assay relative to control; conditions: JeKo-1, 24 h, read-out: Activity; in short: as §1
Jurkat [13] = assay: Cytotoxicity against human Jurkat cells assessed as cell viability at 10 uM after 24 hrs by MTT assay relative to control; conditions: read-out: Activity; in short: as §1
JeKo-1 [14] = assay: Cytotoxicity against human JeKo1 cells assessed as cell viability at 10 uM after 24 hrs by MTT assay relative to control; conditions: JeKo-1, 24 h, read-out: Activity; in short: as §1
HeLa [15] = assay: Cytotoxicity against human HeLa cells assessed as cell viability at 10 uM after 24 hrs by MTT assay relative to control; conditions: read-out: Activity; in short: as §2
A549 [16] = assay: Cytotoxicity against human A549 cells assessed as cell viability at 10 uM after 24 hrs by MTT assay relative to control; conditions: A549, 24 h, read-out: Activity; in short: as §2
HCT-116 [17] = assay: Cytotoxicity against human HCT116 cells assessed as cell viability at 10 uM after 24 hrs by MTT assay relative to control; conditions: HCT-116, 24 h, read-out: Activity; in short: as §2
SJSA-1 [18] = assay: Cytotoxicity against human SJSA1 cells assessed as cell viability at 10 uM after 24 hrs by MTT assay relative to control; conditions: SJSA-1, 24 h, read-out: Activity; in short: as §2
SK-N-MC [19] = assay: Cytotoxicity against human SK-N-MC cells assessed as cell viability at 10 uM after 24 hrs by MTT assay relative to control; conditions: read-out: Activity; in short: as §2
PC-3 [20] = assay: Cytotoxicity against human PC3 cells assessed as cell viability at 10 uM after 24 hrs by MTT assay relative to control; conditions: PC-3, 24 h, read-out: Activity; in short: as §2
MDA-MB-231 [21] = assay: Cytotoxicity against human MDA-MB-231 cells assessed as cell viability at 10 uM after 24 hrs by MTT assay relative to control; conditions: MDA-MB-231, 24 h, read-out: Activity; in short: as §2
SK-MEL-2 [22] = assay: Cytotoxicity against human SK-MEL-2 cells assessed as cell viability at 10 uM after 24 hrs by MTT assay relative to control; conditions: SK-MEL-2, 24 h, read-out: Activity; in short: as §2
Jurkat [23] = assay: Cytotoxicity against human Jurkat cells assessed as cell viability after 24 hrs by MTT assay; conditions: read-out: LC50 (the source's name)
In short: (§3)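 Suspension cells grown in α-MEM with 10% FBS and penicillin-streptomycin, seeded at 30,000 cells/well in phenol red-free medium and held 15 h before treatment. Compounds diluted from 10 mM DMSO stocks, final 1% DMSO, for 24 h. MTT (5 mg/ml stock) added directly for 3 h at 37 °C, then centrifugation, DMSO solubilization, OD 550 nm. LC50 from dose-response curves normalized to vehicle.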

JeKo-1 [24] = assay: Cytotoxicity against human JeKo1 cells assessed as cell viability after 24 hrs by MTT assay; conditions: JeKo-1, 24 h, read-out: LC50 (the source's name); in short: as §3
HeLa [25] = assay: Cytotoxicity against human HeLa cells assessed as cell viability after 24 hrs by MTT assay; conditions: read-out: LC50 (the source's name)
In short: (§4)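 Adherent cells grown in DMEM with 10% FBS and penicillin-streptomycin, dissociated with Accutase, seeded at 500–10,000 cells/well and held 15 h before treatment. Compounds diluted from 10 mM DMSO stocks, final 1% DMSO, for 24 h at 37 °C, 5% CO2. Medium replaced with 1 mg/ml MTT for 3 h, formazan dissolved in DMSO, OD 550 nm. LC50 from dose-response curves normalized to 1% DMSO vehicle.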

A549 [26] = assay: Cytotoxicity against human A549 cells assessed as cell viability after 24 hrs by MTT assay; conditions: A549, 24 h, read-out: LC50 (the source's name); in short: as §4
HCT-116 [27] = assay: Cytotoxicity against human HCT116 cells assessed as cell viability after 24 hrs by MTT assay; conditions: HCT-116, 24 h, read-out: LC50 (the source's name); in short: as §4
SJSA-1 [28] = assay: Cytotoxicity against human SJSA1 cells assessed as cell viability after 24 hrs by MTT assay; conditions: SJSA-1, 24 h, read-out: LC50 (the source's name); in short: as §4
SK-N-MC [29] = assay: Cytotoxicity against human SK-N-MC cells assessed as cell viability after 24 hrs by MTT assay; conditions: read-out: LC50 (the source's name); in short: as §4
PC-3 [30] = assay: Cytotoxicity against human PC3 cells assessed as cell viability after 24 hrs by MTT assay; conditions: PC-3, 24 h, read-out: LC50 (the source's name); in short: as §4
MDA-MB-231 [31] = assay: Cytotoxicity against human MDA-MB-231 cells assessed as cell viability after 24 hrs by MTT assay; conditions: MDA-MB-231, 24 h, read-out: LC50 (the source's name); in short: as §4
SK-MEL-2 [32] = assay: Cytotoxicity against human SK-MEL-2 cells assessed as cell viability after 24 hrs by MTT assay; conditions: SK-MEL-2, 24 h, read-out: LC50 (the source's name); in short: as §4

Row | Compound | viability at 2 µM (Jurkat [11]) [%] | viability at 2 µM (JeKo-1 [12]) [%] | viability at 10 µM (Jurkat [13]) [%] | viability at 10 µM (JeKo-1 [14]) [%] | viability at 10 µM (HeLa [15]) [%] | viability at 10 µM (A549 [16]) [%] | viability at 10 µM (HCT-116 [17]) [%] | viability at 10 µM (SJSA-1 [18]) [%] | viability at 10 µM (SK-N-MC [19]) [%] | viability at 10 µM (PC-3 [20]) [%] | viability at 10 µM (MDA-MB-231 [21]) [%] | viability at 10 µM (SK-MEL-2 [22]) [%] | CC50 (Jurkat [23]) [µM] | CC50 (JeKo-1 [24]) [µM] | CC50 (HeLa [25]) [µM] | CC50 (A549 [26]) [µM] | CC50 (HCT-116 [27]) [µM] | CC50 (SK-N-MC [29]) [µM] | CC50 (PC-3 [30]) [µM] | CC50 (MDA-MB-231 [31]) [µM] | other results
1 | C=C1C(=O)O[C@@H]2[C@H]3O[C@]3(C)CC/C=C(\C)[C@@H](O)C[C@@H]12 |  |  |  |  |  |  |  |  |  |  |  |  |  |  |  |  |  |  |  |  | fold change (FC) (Jurkat [1]): 1; fold change (FC) (JeKo-1 [2]): 1; fold change (FC) (HeLa [3]): 0.2; fold change (FC) (A549 [4]): 1; fold change (FC) (HCT-116 [5]): 1; fold change (FC) (SJSA-1 [6]): 0.9; fold change (FC) (SK-N-MC [7]): 1; fold change (FC) (PC-3 [8]): 1; fold change (FC) (MDA-MB-231 [9]): 0.9; fold change (FC) (SK-MEL-2 [10]): 1
2 | C=C1C(=O)O[C@@H]2[C@H]3O[C@]3(C)CC/C=C(/COC(=O)Nc3cc(C(F)(F)F)cc(C(F)(F)F)c3)CC[C@@H]12 | 74.9 | 71.5 | 0 | -1.8 | 3.8 | 25.1 | 3.9 | 23.3 | 2.1 | 13.7 | 5.5 | 25.7 | 3.3 | 3.4 | 1.5 | 5.5 | 5.9 | 0.6 | 5.5 | 6.1 | CC50 (SJSA-1 [28]): 9.2 µM; CC50 (SK-MEL-2 [32]): 4.3 µM
3 | C=C1C(=O)O[C@@H]2[C@H]3O[C@]3(C)CC/C=C(\CO)CC[C@@H]12 |  |  |  |  |  |  |  |  |  |  |  |  |  |  |  |  |  |  |  |  | fold change (FC) (Jurkat [1]): 1; fold change (FC) (JeKo-1 [2]): 1; fold change (FC) (HeLa [3]): 0.3; fold change (FC) (A549 [4]): 0.9; fold change (FC) (HCT-116 [5]): 0.9; fold change (FC) (SJSA-1 [6]): 0.9; fold change (FC) (SK-N-MC [7]): 1; fold change (FC) (PC-3 [8]): 1; fold change (FC) (MDA-MB-231 [9]): 1; fold change (FC) (SK-MEL-2 [10]): 1
4 | C=C1C(=O)O[C@@H]2[C@H]3O[C@]3(C)CC/C=C(/COC(=O)c3cc(C(F)(F)F)cc(C(F)(F)F)c3)CC[C@@H]12 | 70 | 64.3 | 5.7 | 4.8 | 3.9 | 29.6 | 15.5 | 23.1 | 3.2 | 3.7 | 8 | 28.6 | 1.9 | 1.7 | 1.5 | 4.9 | 5.7 | 0.6 | 4.7 | 6.2 | CC50 (SJSA-1 [28]): 6.4 µM
5 | C=C1C(=O)O[C@@H]2[C@H]3O[C@]3(C)CC/C=C(/C)[C@@H](OC(=O)c3cc(C(F)(F)F)cc(C(F)(F)F)c3)C[C@@H]12 | 53.1 | 73.3 | 5 | 4.1 | 32 | 82.5 | 54.4 | 88.2 | 3 | 2.2 | 3.6 | 14.8 | 1.2 | 1.2 |  |  |  | 4.7 | 3.1 | 3.8 | CC50 (SK-MEL-2 [32]): 2.6 µM
6 | C=C1C(=O)O[C@@H]2C3O[C@]3(C)CC/C=C(\C)CC[C@@H]12 (stereo partly drawn) | 100 | 100 | 70.3 | 47.5 | 35 | 85 | 104 | 100 | 30 | 82.6 | 67 | 95.8 | 16.9 | 10 | 9 | 29.7 | 18 | 4.7 | 20.5 | 18.3 | CC50 (SJSA-1 [28]): 42.4 µM; CC50 (SK-MEL-2 [32]): 24.9 µM
